# Experimental data taken from ChEMBL document CHEMBL3259620, “Structure-activity relationships and molecular modelling of new 5-arylidene-4-thiazolidinone derivatives as aldose reductase inhibitors and potential anti-inflammatory agents” (Eur J Med Chem, 2014).
# Activity calls are given as the source filed them. The rule behind the calls is not given here.
# What was measured:
# [1] = molecular target: T1, Nuclear factor NF-kappa-B complex (Homo sapiens) (UniProt Q00653+P19838+Q04206); experiment: Inhibition of IFN-gamma/histamine-induced NF-kappaB activation in human NCTC-2544 cells assessed as inhibition of nuclear translocation at 10 uM after 48 hrs by Western blot analysis relative to sorbinil; format: cell-based
# Method in brief: (§1)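 NCTC 2544 keratinocytes kept at 37 °C in 95% air/5% CO2, medium with 10% foetal calf serum plus penicillin/streptomycin, plated 1.5 × 10⁶ per dish 24 h beforehand. Stimulated with 200 U/ml IFN-γ and 10^-4 M histamine while exposed to compound; after 48 h, lysates (50 µg protein) run in Western blots against NF-κB p50 (nuclear activated form) or iNOS, signal normalized to α-tubulin. Each experiment at least three times in triplicate, mean ± SEM.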
# [2] = molecular target: Aldo-keto reductase family 1 member B1 (Bos taurus, UniProt P16116); experiment: Inhibition of bovine aldose reductase assessed as oxidation of NADPH
# Method in brief: (§2)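 AR purified from bovine lens (specific activity 1.2 U/mg), 5 mU per assay. Mixture of 0.25 M sodium phosphate pH 6.8, 4.67 mM D,L-glyceraldehyde, 0.11 mM NADPH, 0.38 M ammonium sulphate, 0.5 mM EDTA, 1% DMSO final. NADPH oxidation followed as absorbance decrease at 340 nm, 37 °C. IC50 by nonlinear fit to one-site competition log dose–inhibition curve.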
# [3] = tested on: NCTC-2544; experiment: Antiinflammatory activity in human NCTC-2544 cells assessed as reduction of IFN-gamma/histamine-induced-induced iNOS expression at 10 to 20 uM after 48 hrs by Western blot analysis; format: functional, cell-based; method in brief: as §1
# [4] = tested on: NCTC-2544; experiment: Antiinflammatory activity in human NCTC-2544 cells assessed as reduction of IFN-gamma/histamine-induced-induced iNOS expression at 20 uM after 48 hrs by Western blot analysis relative to control level; format: functional, cell-based; method in brief: as §1
# [5] = molecular target: T1, Nuclear factor NF-kappa-B complex (Homo sapiens); experiment: Inhibition of IFN-gamma/histamine-induced NF-kappaB activation in human NCTC-2544 cells assessed as inhibition of nuclear translocation at 10 to 20 uM after 48 hrs by Western blot analysis; format: cell-based; method in brief: as §1
# [6] = molecular target: Aldo-keto reductase family 1 member B1 (Bos taurus) (UniProt P16116); experiment: Inhibition of bovine aldose reductase assessed as oxidation of NADPH at 50 uM; method in brief: as §2
# T1 sequence (P19838 whole entry, looked up): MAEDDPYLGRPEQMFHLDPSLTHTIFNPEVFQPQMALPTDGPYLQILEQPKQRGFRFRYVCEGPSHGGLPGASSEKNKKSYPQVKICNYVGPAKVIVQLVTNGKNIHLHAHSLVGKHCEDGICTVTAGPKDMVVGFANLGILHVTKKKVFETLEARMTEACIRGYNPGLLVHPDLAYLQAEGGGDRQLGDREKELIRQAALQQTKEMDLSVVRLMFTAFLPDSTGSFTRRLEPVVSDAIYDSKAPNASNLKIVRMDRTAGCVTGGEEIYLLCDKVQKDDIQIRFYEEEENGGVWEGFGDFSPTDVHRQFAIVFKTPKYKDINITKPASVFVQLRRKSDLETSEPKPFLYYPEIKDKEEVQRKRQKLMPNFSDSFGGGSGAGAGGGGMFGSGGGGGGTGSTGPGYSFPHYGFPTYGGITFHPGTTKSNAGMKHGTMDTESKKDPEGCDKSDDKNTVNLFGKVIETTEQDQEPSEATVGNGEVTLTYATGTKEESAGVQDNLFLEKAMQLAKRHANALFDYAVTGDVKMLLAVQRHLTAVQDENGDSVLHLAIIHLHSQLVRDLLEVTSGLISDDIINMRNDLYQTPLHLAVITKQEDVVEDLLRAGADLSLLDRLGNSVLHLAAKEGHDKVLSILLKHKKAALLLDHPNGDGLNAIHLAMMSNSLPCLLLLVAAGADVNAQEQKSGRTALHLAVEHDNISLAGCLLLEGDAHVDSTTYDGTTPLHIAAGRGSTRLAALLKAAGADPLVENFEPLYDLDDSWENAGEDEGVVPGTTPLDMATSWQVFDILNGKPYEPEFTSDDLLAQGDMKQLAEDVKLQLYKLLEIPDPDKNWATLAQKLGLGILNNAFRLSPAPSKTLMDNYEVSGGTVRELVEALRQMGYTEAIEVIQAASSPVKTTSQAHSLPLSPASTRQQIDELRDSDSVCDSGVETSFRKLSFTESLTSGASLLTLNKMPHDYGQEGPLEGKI
# T1 sequence (Q00653 whole entry, looked up): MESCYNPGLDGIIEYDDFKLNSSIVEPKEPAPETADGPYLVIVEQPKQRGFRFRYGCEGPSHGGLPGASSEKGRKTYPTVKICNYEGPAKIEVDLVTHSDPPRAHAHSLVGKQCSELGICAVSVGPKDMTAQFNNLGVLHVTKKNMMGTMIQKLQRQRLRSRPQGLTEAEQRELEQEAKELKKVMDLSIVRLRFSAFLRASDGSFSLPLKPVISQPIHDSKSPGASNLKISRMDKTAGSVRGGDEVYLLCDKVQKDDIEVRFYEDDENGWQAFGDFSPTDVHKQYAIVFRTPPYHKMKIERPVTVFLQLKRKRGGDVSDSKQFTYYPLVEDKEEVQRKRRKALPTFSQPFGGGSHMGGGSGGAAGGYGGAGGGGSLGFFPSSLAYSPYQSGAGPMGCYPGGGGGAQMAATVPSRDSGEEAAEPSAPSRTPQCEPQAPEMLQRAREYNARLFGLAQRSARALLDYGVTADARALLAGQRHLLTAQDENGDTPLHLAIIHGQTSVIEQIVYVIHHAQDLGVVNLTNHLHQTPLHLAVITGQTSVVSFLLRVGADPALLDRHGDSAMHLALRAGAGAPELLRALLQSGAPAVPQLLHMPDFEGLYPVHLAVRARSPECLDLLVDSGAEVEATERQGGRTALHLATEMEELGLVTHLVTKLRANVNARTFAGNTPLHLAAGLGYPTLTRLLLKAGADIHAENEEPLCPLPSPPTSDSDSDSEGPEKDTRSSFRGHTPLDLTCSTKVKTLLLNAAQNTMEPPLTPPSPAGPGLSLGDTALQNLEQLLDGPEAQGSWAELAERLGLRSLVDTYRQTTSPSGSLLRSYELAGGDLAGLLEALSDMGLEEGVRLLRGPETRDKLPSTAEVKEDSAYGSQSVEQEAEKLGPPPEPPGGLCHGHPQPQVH
# T1 sequence (Q04206 whole entry, looked up): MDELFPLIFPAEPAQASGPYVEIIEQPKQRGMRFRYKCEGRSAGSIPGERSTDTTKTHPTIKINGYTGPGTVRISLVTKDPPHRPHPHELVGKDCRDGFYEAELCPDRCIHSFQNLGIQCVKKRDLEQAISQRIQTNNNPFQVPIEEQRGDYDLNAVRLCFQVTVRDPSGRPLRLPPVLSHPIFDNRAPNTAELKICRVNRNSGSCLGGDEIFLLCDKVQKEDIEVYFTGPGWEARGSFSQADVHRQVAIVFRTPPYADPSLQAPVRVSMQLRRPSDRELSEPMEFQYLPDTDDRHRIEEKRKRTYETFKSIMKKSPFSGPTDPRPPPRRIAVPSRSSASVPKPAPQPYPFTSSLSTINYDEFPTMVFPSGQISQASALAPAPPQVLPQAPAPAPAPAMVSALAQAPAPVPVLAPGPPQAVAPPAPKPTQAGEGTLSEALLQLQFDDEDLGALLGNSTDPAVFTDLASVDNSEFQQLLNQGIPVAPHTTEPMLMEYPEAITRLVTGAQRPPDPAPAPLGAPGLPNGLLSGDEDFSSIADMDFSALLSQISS
structure (smiles),measurement,setting,value
O=C1NC(=O)[C@@]2(CCOc3ccc(F)cc32)N1,inhibition,[1],Active
COc1ccc(/C=C2\SC(=O)NC2=O)cc1OCC(N)=O,IC50,[2],22600 nM
NC(=O)COc1cccc(/C=C2\SC(=S)NC2=O)c1,inhibition,[3],Active
same,inhibition,[4],Active
same,NF-kappaB nuclear translocation inhibition (active/not active),[5],inactive
same,IC50,[2],8650 nM
NC(=O)COc1ccc(/C=C2\SC(=S)NC2=O)cc1,inhibition,[6],34%
NC(=O)COc1ccc(/C=C2\SC(=O)N(CC(=O)O)C2=O)cc1,IC50,[2],560 nM
NC(=O)COc1cccc(/C=C2\SC(=S)N(CC(=O)O)C2=O)c1,inhibition,[3],inactive
same,inhibition,[1],Active
same,NF-kappaB nuclear translocation inhibition (active/not active),[5],Active
same,IC50,[2],130 nM
NC(=O)COc1ccc(/C=C2\SC(=S)N(CC(=O)O)C2=O)cc1,IC50,[2],130 nM
NC(=O)COc1cccc(/C=C2\SC(=O)NC2=O)c1,IC50,[2],21500 nM
COc1ccc(/C=C2\SC(=S)NC2=O)cc1OCC(N)=O,inhibition,[3],Active
same,inhibition,[4],Active
same,NF-kappaB nuclear translocation inhibition (active/not active),[5],inactive
same,IC50,[2],9200 nM
COc1ccc(/C=C2\SC(=O)N(CC(=O)O)C2=O)cc1OCC(N)=O,IC50,[2],520 nM
COc1ccc(/C=C2\SC(=S)N(CC(=O)O)C2=O)cc1OCC(N)=O,inhibition,[3],Active
same,inhibition,[4],Active
same,inhibition,[1],Active
same,NF-kappaB nuclear translocation inhibition (active/not active),[5],Active
same,IC50,[2],130 nM
COc1cc(/C=C2\SC(=O)N(CC(=O)O)C2=O)ccc1OCC(N)=O,IC50,[2],500 nM
NC(=O)COc1ccc(/C=C2\SC(=O)NC2=O)cc1,inhibition,[6],40%
NC(=O)COc1cccc(/C=C2\SC(=O)N(CC(=O)O)C2=O)c1,IC50,[2],1010 nM
COc1cc(/C=C2\SC(=O)NC2=O)ccc1OCC(N)=O,IC50,[2],33900 nM
COc1cc(/C=C2\SC(=S)NC2=O)ccc1OCC(N)=O,IC50,[2],11600 nM
COc1cc(/C=C2\SC(=S)N(CC(=O)O)C2=O)ccc1OCC(N)=O,inhibition,[3],Active
same,inhibition,[1],Active
same,NF-kappaB nuclear translocation inhibition (active/not active),[5],Active
same,IC50,[2],110 nM
